The source of these data is ChEMBL document CHEMBL4359825, “Synthesis of novel S-linked dihydroartemisinin derivatives and evaluation of their anticancer activity” (Eur J Med Chem, 2019).

Structures are written as SMILES. Active and inactive are the calls of the source. The calls are words filed in the database; no cut-off is given here.

The subject of experiment [1] is PC-3. The experiment in a line: Anticlonogenic activity against human PC3 cells assessed as reduction in colony formation incubated for 72 hrs supplemented with fresh medium containing measured after 15 days by colony formation assay. The format is functional, cell-based. An outline of the steps: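 Clonogenic assay: PC-3 seeded at 500 cells/well in six-well plates, allowed to adhere overnight, then treated. Medium and compound renewed every 72 h over 15 days. Colonies fixed with 3.7% formaldehyde for 20 min, stained with 0.4% crystal violet and counted. Three experiments, each in quadruplicate, expressed as fold change versus control.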

The subject of experiment [2] is PC-3. The experiment in a line: Induction of apoptosis in human PC3 cells assessed as nuclear condensation at 3 to 10 uM after 72 hrs by Hoechst 33342 staining based fluorescence microscopy. The class given is functional, cell-based. An outline of the steps: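 PC-3 cells treated 72 h with 3 or 10 μM, stained with Hoechst 33342 for 15 min at room temperature in the dark, washed with PBS, and nuclei examined by fluorescence microscopy for condensation.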

For experiment [3], the system named is PC-3. Briefly: Induction of apoptosis in human PC3 cells assessed as upregulation of Bax expression measured after 72 hrs by Western blot analysis. The class given is functional, cell-based. An outline of the steps:
(§1)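 Western blot: PC-3 seeded 1.25 × 10^5/well, exposed to 0.1–10 μM for 72 h. Lysed in 2× SDS buffer and sonicated; 20–25 μg protein run on 12% SDS gel, transferred to PVDF, blocked in 5% BSA/TBST. Primary antibodies overnight, secondary 1 h; ECL detection, β-actin loading control.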

Experiment [4] has as its system PC-3. The experiment in a line: Induction of cell death in human PC3 cells at 10 uM measured after 72 hrs by propidium iodide staining based flow cytometry analysis (reference value: 0.5 %). The class given is functional. The gist of the method:
(§2)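 PC-3 cells in six-well plates exposed to 3 or 10 μM for 72 h, 0.1% DMSO vehicle as control; cells harvested, PBS-washed, stained with propidium iodide (5 μg/mL) 20 min at 4 °C; percentage dead cells read by flow cytometry; t-test against vehicle.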

Experiment [5] concerns PC-3. The experiment in a line: Antiproliferative activity against human PC3 cells assessed as reduction in cell viability at 1 to 10 uM incubated for 72 hrs by MTT assay. The class given is functional, cell-based.
In experiment [6] the test system is PC-3. The experiment in a line: Induction of apoptosis in human PC3 cells assessed as down-regulation of BCL-xL expression measured after 72 hrs by Western blot analysis. The class given is functional, cell-based. The gist of the method:
as §1

Experiment [7] concerns PC-3. Briefly: Cell cycle arrest in human PC3 cells assessed as accumulation at G0/G1 phase at 10 uM measured after 48 hrs by RNase/propidium iodide staining based flow cytometry analysis (reference value: 42.59 %). The class given is functional.
Another experiment deals with A549. Briefly: Anticancer activity against human A549 cells assessed as cell viability measured after 72 hrs by MTT assay (reference value: 100 +/- 9.6 %). The format is functional. Also on record: concentration or dose not given beside the values.
For experiment [8], the system named is PC-3. Briefly: Cytotoxicity against human PC3 cells assessed as reduction in cell viability at 3 to 10 uM pretreated with NAC for 2 hrs followed by compound addition and measured after 72 hrs by MTT assay. The class given is functional, cell-based. The gist of the method:
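PC-3 cells in 96-well plates pretreated 2 h with N-acetyl cysteine (20 μM), then exposed to 3 or 10 μM test agent for 72 h. Viability read by MTT as in the standard protocol, absorbance 570 nm, relative to DMSO control. Three separate experiments.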

Another experiment relates to A-431. The experiment in a line: Anticancer activity against human A431 cells assessed as cell viability measured after 72 hrs by MTT assay (reference value: 100 +/- 11.7 %). The class given is functional. Also noted: concentration or dose not given beside the values.
Experiment [9] concerns PC-3. Briefly: Cell cycle arrest in human PC3 cells assessed as accumulation at G2/M phase at 3 uM measured after 48 hrs by RNase/propidium iodide staining based flow cytometry analysis (reference value: 34.95 %). The class given is functional.
Another experiment has as its system HepG2. Briefly: Anticancer activity against human HepG2 cells assessed as reduction in cell viability measured after 72 hrs by MTT assay. The class given is functional, cell-based. To be noted: HepG2, 72 h.
Experiment [10] relates to PC-3. Briefly: Downregulation of cyclinB1 mRNA expression in human PC3 cells at 3 to 10 uM measured after 72 hrs by TRIzol dye based RT-PCR analysis. The class given is functional, cell-based. An outline of the steps: (§3)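 PC-3 (1.25 × 10^5/well) treated 72 h with 3 or 10 μM. Total RNA extracted with TRIzol; cDNA made from 2 μg RNA. SYBR qPCR: 95 °C 10 min, then 40 cycles of 95 °C/60 °C. Expression normalised to GAPDH by 2^-ΔΔCt; three experiments.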

Experiment [11] deals with PC-3. The experiment in a line: Downregulation of PCNA mRNA expression in human PC3 cells at 3 to 10 uM measured after 72 hrs by TRIzol dye based RT-PCR analysis. The format is functional, cell-based. An outline of the steps:
as §3

For experiment [12], the system named is PC-3. The experiment in a line: Antimetastatic activity against human PC3 cells assessed as inhibition of MMP-9 at 3 to 10 uM measured after 48 hrs by gelatin zymography. The class given is functional, cell-based. The gist of the method:
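PC-3 monolayers scratched, then treated with 3 or 10 μM for 48 h in serum-containing medium, then 24 h in serum-free medium. Conditioned medium run non-reduced on 7.5% SDS-PAGE containing gelatin 4 mg/mL. Gel washed in 2.5% Triton X-100, incubated 24 h at 37 °C in Tris pH 7.5 with CaCl2/ZnCl2, Coomassie stained; lysis seen as clear bands.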

For another experiment, the system named is MDA-MB-231. The experiment in a line: Anticancer activity against human MDA-MB-231 cells assessed as reduction in cell viability measured after 72 hrs by MTT assay. The format is functional, cell-based. The settings on record: MDA-MB-231, 72 h.
The next experiment deals with HeLa. Briefly: Anticancer activity against human HeLa cells assessed as cell viability measured after 72 hrs by MTT assay (reference value: 100 +/- 11.5 %). The format is functional. Also noted: concentration or dose not given beside the values.
Experiment [13] has as its system PC-3. Briefly: Induction of cell death in human PC3 cells at 3 uM measured after 72 hrs by propidium iodide staining based flow cytometry analysis (reference value: 0.5 %). The class given is functional. An outline of the steps:
as §2

Experiment [14] relates to PC-3. Briefly: Anticancer activity against human PC3 cells assessed as reduction in cell viability measured after 72 hrs by MTT assay. The format is functional, cell-based. To be noted: PC-3, 72 h.
The test system of experiment [15] is PC-3. Briefly: Induction of reactive oxygen species generation in human PC3 cells assessed as increase in intracellular ROS level at 3 to 10 uM incubated for 3 hrs by CM-H2DCFDA staining based fluorescence microscopy analysis. The format is functional, cell-based. An outline of the steps:
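Approx. 1×10^5 PC-3 cells per well treated 3 h at 3 or 10 μM; medium replaced with 10 μM CM-H2DCFDA for 30 min in dark at 37 °C, nuclei counterstained Hoechst 33342 (1 μg/mL) 15 min at room temperature; fluorescence microscopy, percentage ROS-producing cells scored versus vehicle.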

The subject of experiment [16] is PC-3. The experiment in a line: Cell cycle arrest in human PC3 cells assessed as accumulation at G0/G1 phase at 3 uM measured after 48 hrs by RNase/propidium iodide staining based flow cytometry analysis (reference value: 42.59 %). The format is functional.
In experiment [17] the test system is PC-3. Briefly: Cell cycle arrest in human PC3 cells assessed as accumulation at G2/M phase at 10 uM measured after 48 hrs by RNase/propidium iodide staining based flow cytometry analysis (reference value: 34.95 %). The format is functional.
The subject of experiment [18] is PC-3. The experiment in a line: Antimigratory activity against human PC3 cells assessed as reduction in cell migration at 3 to 10 uM measured upto 24 hrs by scratch wound healing assay. The format is functional, cell-based. An outline of the steps:
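Wound healing: PC-3 seeded 3 × 10^5/well, grown to a monolayer at 37 °C, 5% CO2. Scratch made with a pipette tip, detached cells washed off, then 3 or 10 μM added.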

Another experiment concerns LNCaP. Briefly: Anticancer activity against human LNCAP cells assessed as cell viability measured after 72 hrs by MTT assay (reference value: 100 +/- 5.0 %). The class given is functional. Also noted: concentration or dose not given beside the values.

Take `COC(=O)Cc1ccc(S[C@@H]2O[C@@H]3O[C@@]4(C)CC[C@H]5[C@H](C)CC[C@@H]([C@H]2C)[C@@]35OO4)cc1`: the Activity result in the experiment on PC-3 [1] is “Dose-dependent effect”; in the experiment with PC-3 [3], “Dose-dependent effect”; in the experiment on PC-3 [4], 28.9%; in the experiment with PC-3 [6], “Dose-dependent effect”; in the experiment with PC-3 [7], 53.71%; in the experiment with A549, 68%. The Activity is recorded as 35% in the experiment with A-431; 32.24% in the experiment on PC-3 [9]; 43% with HeLa; 26.3% in the experiment on PC-3 [13]; 54.49% in the experiment with PC-3 [16]; 32.19% in the experiment on PC-3 [17]. Moreover, the Activity in the experiment on LNCaP came out at 38%. In addition, the outcome with PC-3 [2], in the experiment on PC-3 [5], in the experiment with PC-3 [10], in the experiment on PC-3 [11], in the experiment on PC-3 [15] and in the experiment on PC-3 [18] was Active. Moreover, in the experiment on PC-3 [8], the result was inactive. The IC50 was determined as 6.08 µM with HepG2, 9.03 µM in the experiment with MDA-MB-231 and 6.13 µM in the experiment on PC-3 [14]. In addition, the inhibition result with PC-3 [12] was “Dose-dependent effect”.
